{"data": "Measured values pooled from the literature", "target": "Serine/threonine-protein kinase PLK3 (PLK3, Homo sapiens, UniProt Q9H4B4)"}
{"Compound": "COc1cc2c(Nc3ccc(Br)cc3F)ncnc2cc1OCC1CCN(C)CC1", "read-out": "cell-free assay", "concentration": "0.5 µM", "endpoint": "remaining signal", "value": "95%"}
{"Compound": "CCN(CC)CCNC(=O)c1c(C)[nH]c(/C=C2\\C(=O)Nc3ccc(F)cc32)c1C", "read-out": "enzyme activity", "mode": "inhibitor", "concentration": "0.3 µM", "endpoint": "inhibition", "value": "-10%"}
{"Compound": "Cc1cc(NC(=O)c2cccc3cc(-c4cccc5[nH]nc(N)c45)ccc23)ccc1F", "read-out": "enzyme activity", "mode": "inhibitor", "concentration": "0.1 µM", "endpoint": "activity vs control", "value": "92%"}
{"Compound": "Cc1ccc(Nc2nccc(N(C)c3ccc4c(C)n(C)nc4c3)n2)cc1S(N)(=O)=O", "read-out": "enzyme activity", "mode": "inhibitor", "concentration": "10 µM", "endpoint": "inhibition", "value": "-9%"}
{"Compound": "CC/C(=N\\NC(=O)NCc1cccc(O)c1)c1ccc(O)c(C)c1O", "read-out": "enzyme activity", "mode": "inhibitor", "concentration": "0.1 µM", "endpoint": "inhibition", "value": "2.5%"}
{"Compound": "FC(F)(F)c1ccc2c(c1)nc(-c1cccnc1)n2C1CC1", "read-out": "cell-free assay", "technique": "competition with immobilised ligand", "concentration": "1 µM", "endpoint": "remaining binding", "value": "100%"}
{"Compound": "CCCOc1ccc(OC)c(F)c1C(=O)c1ccc(C(=O)N[C@@H]2CNC[C@H]2NC(=O)c2ccc3[nH]ncc3c2)cc1", "read-out": "enzyme activity", "mode": "inhibitor", "concentration": "10 µM", "endpoint": "remaining activity", "value": "119%"}
{"Compound": "O=c1cc(N2CCOCC2)oc2c(-c3ccccc3)cccc12", "read-out": "cell-free assay", "concentration": "0.5 µM", "endpoint": "remaining signal", "value": "71.9%"}
{"Compound": "CCOC(=O)c1cc2cc(-c3cc(C(=O)NCc4ccc(C(=O)O)cc4)nn3C)ccc2[nH]1", "read-out": "cell-free assay", "technique": "competition with immobilised ligand", "concentration": "0.1 µM", "endpoint": "remaining binding", "value": "70%"}
{"Compound": "COc1cc(Cl)c(C(=O)N[C@@H](CN[C@H]2CC[C@@H](N)CC2)Cc2ccc(C#N)cc2)cc1-c1ccc(CN[C@H](C)c2ccc(C)cc2)o1", "read-out": "enzyme activity", "mode": "inhibitor", "concentration": "1 µM", "endpoint": "remaining activity", "value": "105%"}
{"Compound": "COc1cc(-c2cc(-c3ccc(N4CCNCC4)cc3)cnc2C)cc(OC)c1OC", "read-out": "enzyme activity", "mode": "inhibitor", "concentration": "1 µM", "endpoint": "inhibition", "value": "1%"}
{"Compound": "N#CC1(c2ccccn2)CCN(Cc2cc(C(=O)N3CCCC3)c(=O)n3ccccc23)CC1", "read-out": "cell-free assay", "technique": "competition with immobilised ligand", "concentration": "1 µM", "endpoint": "remaining binding", "value": "100%"}
{"Compound": "Cc1ccc(C(=O)NCc2ccsc2)cc1C#Cc1cn(C(C)C)c2ncnc(N)c12", "read-out": "enzyme activity", "mode": "inhibitor", "concentration": "1 µM", "endpoint": "activity vs control", "value": "118%"}
{"Compound": "O=C(Nc1cnn(-c2csc(C(=O)NC3COC3)c2)c1)Nc1ccccc1Cl", "read-out": "enzyme activity", "mode": "inhibitor", "concentration": "5 µM", "endpoint": "remaining activity", "value": "96.1%"}
{"Compound": "CN([C@@H]1CCc2c(CC(=O)O)c3cc(S(C)(=O)=O)ccc3n2C1)S(=O)(=O)c1ccc(F)cc1", "read-out": "cell-free assay", "technique": "competition with immobilised ligand", "concentration": "1 µM", "endpoint": "remaining binding", "value": "70%"}
{"Compound": "CNC(=O)c1cc(Oc2ccc(NC(=O)Nc3ccc(Cl)c(C(F)(F)F)c3)cc2)ccn1", "read-out": "enzyme activity", "mode": "inhibitor", "concentration": "0.3 µM", "endpoint": "inhibition", "value": "-12%"}
{"Compound": "O=C(NC[C@@H]1[C@H]2CN(C(=O)OCc3cc(C(F)(F)F)cc(C(F)(F)F)c3)C[C@@H]12)c1ccc2[nH]nnc2c1", "read-out": "cell-free assay", "technique": "competition with immobilised ligand", "concentration": "1 µM", "endpoint": "remaining binding", "value": "89%"}
{"Compound": "CCOc1cc(-c2nncn2C)ccc1Nc1ncc2cc(C)nc(NCC(C)(C)C)c2n1", "read-out": "enzyme activity", "mode": "inhibitor", "technique": "FRET", "concentration": "1 µM", "endpoint": "inhibition", "value": "19%"}
{"Compound": "CCCS(=O)(=O)Nc1ccc(F)c(C(=O)c2c[nH]c3ncc(-c4ccc(Cl)cc4)cc23)c1F", "read-out": "enzyme activity", "mode": "inhibitor", "concentration": "1 µM", "endpoint": "inhibition", "value": "< 10%"}
{"Compound": "CN1CCN(c2cnc3c(C4CCN(C(=O)c5ccc(OC(F)(F)F)cc5N)CC4)ncnc3c2)CC1", "read-out": "cell-free assay", "technique": "competition with immobilised ligand", "concentration": "1 µM", "endpoint": "remaining binding", "value": "100%"}
{"Compound": "Cc1sc(C(=O)NC2COC2)cc1-n1cc(NC(=O)Nc2c(F)cccc2Cl)cn1", "read-out": "enzyme activity", "mode": "inhibitor", "concentration": "10 µM", "endpoint": "remaining activity", "value": "102%"}
{"Compound": "CC(C)c1ccc(NC(=O)c2cccs2)c(-c2nc3ccccc3[nH]c2=O)c1", "read-out": "enzyme activity", "mode": "inhibitor", "concentration": "1 µM", "endpoint": "activity vs control", "value": "97%"}
{"Compound": "CSc1cccnc1N1CCN(Cc2nc3ccccc3[nH]2)CC1", "read-out": "cell-free assay", "technique": "competition with immobilised ligand", "concentration": "1 µM", "endpoint": "remaining binding", "value": "80%"}
{"Compound": "CS(=O)(=O)Nc1cccc(-c2csc(NC(=O)CSc3nc4nccnc4c(=O)n3CCc3ccccc3)n2)c1", "read-out": "enzyme activity", "mode": "inhibitor", "concentration": "10 µM", "endpoint": "inhibition", "value": "6%"}
{"Compound": "COc1cc2ncnc(Nc3ccc(Oc4ccccc4)c(C)c3C)c2cc1OC", "read-out": "enzyme activity", "mode": "inhibitor", "concentration": "1 µM", "endpoint": "inhibition", "value": "-16%"}
